Assay results pooled from the literature.
Protocols differ between the studies behind these lines.
Target: Ephrin type-A receptor 2 (EPHA2, Homo sapiens, UniProt P29317)

`C#Cc1cnc(Nc2ccnc(CO)c2)nc1Nc1ccccc1S(C)(=O)=NC#N` (stereo not shown) gave a remaining signal of 70% (cell-free assay; 1 µM).
`C1=C/COCc2cc(ccc2OCCN2CCCC2)Nc2nccc(n2)-c2cccc(c2)COC/1` gave a remaining binding of 100% (binding; 0.1 µM).
For `CCCCC(=O)Nc1ccc(-c2ccc3ncn(CCC)c(=O)c3c2)cn1`, the remaining binding was 100% (binding, competition with immobilised ligand; 0.5 µM).
For `N#Cc1ccc(NC(=O)Nc2ccccc2)cc1`, the remaining binding was 100% (cell-free assay, competition with immobilised ligand; 25 µM).
For `Cc1cc(O)c(-c2ccc([C@@H](C)CN(C)C)cc2)c2c1[nH]c(=O)c1sccc12`, the inhibition was -2.28% (cell-free assay, inhibitor; 0.1 µM).
For `C=CC(=O)N1CCC[C@@H](n2nc(-c3ccc(Oc4ccccc4)cc3)c3c(N)ncnc32)C1`, the inhibition was 4% (enzyme activity, inhibitor; 1 µM).
The remaining binding of `Cc1ccc(NC(=O)c2ccnc(C(F)(F)F)c2)cc1-c1cc(OCCO)nc(N2CCOCC2)c1` is reported as 63% (binding, competition with immobilised ligand; 1 µM).
`COc1ccc2oc(-c3ccc4nc(N)oc4c3)c/c(=N\c3ccccc3NC(=O)CCN)c2c1` has a remaining binding of 99% (binding; 1 µM).
The remaining binding of `COc1ccc2[nH]c3c4[nH]c5ccc(OC)cc5c4c4c(c3c2c1)C(=O)NC4=O` is reported as 85% (binding, competition with immobilised ligand; 1 µM).
`C=CC(=O)N1CCC([C@@H]2CCNc3c(C(N)=O)c(-c4ccc(Oc5ccccc5)cc4)nn32)CC1` gave an inhibition of 10% (cell-free assay; 1 µM).
